Screens from PubChem.
MIN6 prolif: MIN6 beta-cell proliferation induction | MIN6 cells proliferation, ATPlite luminescence, 48 h; cells starved in 0.2% serum; 100% = growth in 10% serum | proliferation, % at 10 µM | 0.29% of 330,000 active | AID 2380;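 active means compounds whose signal lies at least 3.5 SD above the mean of all wells on their plate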;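 further: 0% = DMSO-treated cells in low-serum medium and 100% = 10% serum control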
ANO1 block: mouse TMEM16A channel inhibition, primary screen; normalized B-score (activity score, 25-100; higher = stronger inhibition) at 10 µM; AID 588511; HEK293 TMEM16A/YFP iodide influx fluorescence, ionomycin; 1.2% of 310,000 active; Q8BHY3;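 active means ratio plate-corrected score three or more library SD toward inhibition, starting fluorescence score within five deviations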;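 further: score derived from kinetic fluorescence span divided by baseline fluorescence per well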
m5-HT2A agonist: agonists of mouse serotonin 5-HT2A receptor (HTR2A); P35363; CHO-K1 mHTR2A beta-arrestin complementation, luminescence; percent of 30 µM serotonin response; activation, % at 7.6 µM; 0.66% of 360,000 active; AID 624169;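 active means activation above a run cutoff, the mean activation of all tested compounds plus 3 SD, cut at about 14% in these data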;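 further: 0% = plate median of compound wells and 100% = 30 µM serotonin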
Target sequence (P35363 whole entry, looked up): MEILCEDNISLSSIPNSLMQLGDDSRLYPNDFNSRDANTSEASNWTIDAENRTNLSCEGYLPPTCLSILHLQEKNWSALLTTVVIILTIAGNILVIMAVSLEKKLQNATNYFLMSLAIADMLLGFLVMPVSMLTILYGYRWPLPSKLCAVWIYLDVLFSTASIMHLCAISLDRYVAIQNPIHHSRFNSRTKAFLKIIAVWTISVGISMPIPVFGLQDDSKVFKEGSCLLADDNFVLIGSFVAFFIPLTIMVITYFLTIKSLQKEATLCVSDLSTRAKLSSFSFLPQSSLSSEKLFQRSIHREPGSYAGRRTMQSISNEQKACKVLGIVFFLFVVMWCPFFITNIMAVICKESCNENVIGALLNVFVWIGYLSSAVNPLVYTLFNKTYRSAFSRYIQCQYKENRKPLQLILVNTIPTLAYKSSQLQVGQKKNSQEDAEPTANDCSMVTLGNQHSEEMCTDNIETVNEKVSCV
MC4R antagonist: human MC4R antagonism in cAMP assay | P32245 | MC4R-expressing cells, MTII-stimulated cAMP, LANCE TR-FRET | inhibition, % at 6.5 µM | 0.48% of 360,000 active;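 active means inhibition above its plate's cutoff, the mean of tested wells on that plate plus 3 SD, cut at about 29% in these data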;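 further: 0% = Melanotan II alone and 100% = Melanotan II plus saturating MCL0020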
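system = U2OS cells with stable human MC4R expression | also added = Melanotan II challenge after compound preincubation | dosing = one concentration, 6.5 µM nominal | incubation = compound 30 min, challenge 1 h, detection 1 h | measured by = TR-FRET with Eu-cAMP and labeled anti-cAMP, 671 nm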
MC4R barr agon: agonists of human melanocortin 4 receptor (MC4R) beta-arrestin; P32245; U2OS MC4R beta-arrestin complementation, luminescence; percent of melanotan II response, DMSO zero; activation, % at 8.9 µM; 0.98% of 360,000 active; AID 540308;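 active means activation above a per-plate cutoff, the mean activation of sample wells on that plate plus 3 SD, cut at about 8% in these data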
ANO1 activ: activates or potentiates the mouse TMEM16A chloride channel | AID 623877 | HEK293 TMEM16A/YFP-H148Q/I152L, iodide quench fluorescence; active compounds read low | 0.3% of 340,000 active | B-score at 10 µM;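 active means fluorescence-ratio B-score plate-corrected deviation score at least 3 library SD below zero, with starting fluorescence score within 5 deviations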;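 further: channel opened by trigger with iodide after compound preincubation; score built on the fluorescence ratio of max minus min over baseline; more negative score means more quench and so TMEM16A activation or potentiation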
* hit, by the source's call; i = inactive; / = not tested or not shown. In the library only some 3.4% were active in any assay of this set; here they are far more common.

SMILES	MIN6 prolif	ANO1 block	m5-HT2A agonist	MC4R antagonist	MC4R barr agon	ANO1 activ
COc1cc2ncnc(NCc3ccccc3)c2cc1OC	-0.9	i	-4.3	8.1	-1.5	i
COc1ccc(-c2cc(C(=O)OCC(=O)Nc3ccc4c(c3)OCO4)c3ccccc3n2)cc1	-3.8	i	-1.9	3.3	2.2	i
O=C(NCc1ccccn1)c1coc(=O)c(Br)c1	-4.7	100*	-1.1	0.0	-0.9	i
N#Cc1c(N)c2ccccn2c1C(=O)c1ccc(Br)cc1	4.3	i	5.2	3.1	0.6	i
S=C(Nc1ccc(Oc2ccccc2)cc1)NC1CCCCCC1	/	100*	-4.6	9.9	2.5	i
O=C1CCCCC1C(Nc1ccc(Cl)cc1)c1ccccc1 (stereo unspecified)	-3.8	i	2.5	1.9	8.9*	i
c1ccc(-c2c(-c3ccccc3)n(Cc3ccco3)c3ncnc(NCCCn4ccnc4)c23)cc1	-6.7	100*	0.6	6.9	0.3	i
Cc1ccc(C2=NC(=O)/C(=C/c3cc(O)c(O)c(Br)c3)S2)cc1	-4.7	/	-0.8	17.6	-2.1	-6*
O=P1(NC2CCCCC2)OCC2(CO1)COP(=O)(NC1CCCCC1)OC2 (stereo unspecified)	/	/	4.5	7.7	0.2	i
CCCCCCCCN1[C@@H](CC(=O)OCC)c2cc(F)ccc2S1(=O)=O	-5.2	25*	-3.8	11.8	3.4	i
CC(=O)c1cccc(-c2ccnc3c2CC(C(=O)NCc2ccco2)O3)c1 (stereo unspecified)	/	/	0.0	-11.5	-1.6	/
CCC(C)c1ccc(N(CC(=O)NC(C)(C)C)C(=O)CNC(=O)c2cccs2)cc1 (stereo unspecified)	-5.9	i	-3.7	-6.6	1.9	i
CCN(C(=O)CCNC(=O)Cn1cnc2ccccc2c1=O)c1ccccc1F	0.0	i	7.8	-2.1	0.2	i
O=C(CSc1nc2ccc([N+](=O)[O-])cc2[nH]1)NC1CCCCCC1	-4.6	100*	-4.0	5.3	-2.5	i
Cc1cc(O)c(S(=O)(=O)c2ccccc2)c(C)c1NS(=O)(=O)c1ccccc1	-5.9	i	-6.9	-3.6	3.7	i
COc1ccccc1N(C(=O)CCl)c1cn(C(C)=O)c2ccccc12	-6.3	i	0.9	5.9	8.6*	i
O=C(c1cc(C2CCCCN2S(=O)(=O)c2ccc(F)cc2F)on1)N1CCOCC1 (stereo unspecified)	/	/	-0.9	21.1	0.5	/
CCOc1ccc(OCC)c(NC(=O)CSc2nc3cccnc3n2C)c1	-0.5	i	0.7	0.9	-0.7	i
Cc1cc(Br)ccc1NC(=O)CN(C)C(=O)Cn1c(=O)cnc2ccccc21	2.8	i	1.9	-2.4	-3.4	i
Cc1ccc(SCC(=O)Nc2cc([N+](=O)[O-])ccc2O)cc1	-4.7	25*	5.4	5.7	-1.4	i
COc1ccc(NC(=O)CC2C(=O)N(CCc3ccccc3)C(=S)N2Cc2cccnc2)cc1 (stereo unspecified)	-6.1	25*	1.4	13.5	0.2	i
O=C(Nc1nc(=S)ss1)c1ccc(Cl)cc1Cl	/	100*	-3.3	-2.2	0.7	i
O=C(Nc1nc(-c2cccs2)cs1)c1ccc(Cl)s1	-8.2	25*	-3.1	-1.5	1.7	i
O=C(C1CCCCC1)N1C[C@@H](O)[C@H](n2cc(-c3ccc(F)cc3)nn2)C[C@@H]1c1ccccc1	/	/	-8.4	15.8	0.4	/
COC(=O)C1=C(N)c2ccccc2C1(C#N)c1ccccc1 (stereo unspecified)	-2.3	i	-6.7	6.2	0.5	-10.4*
SMILES	MIN6 prolif	ANO1 block	m5-HT2A agonist	MC4R antagonist	MC4R barr agon	ANO1 activ
NC(Cc1ccc(Cl)cc1)c1csc(NC(=O)NCC2CCCCC2)n1 (stereo unspecified)	/	/	-0.6	7.9	8.5*	/
Clc1ccc(-c2nc3c4ccccc4ccn3c2Cc2ccsc2)cc1	/	/	-4.7	/	/	/
Cc1cc(Cl)ccc1OCC(=O)N[C@@H](Cc1ccccc1)c1nc2ccccc2[nH]1	-1.1	i	4.1	4.3	12.6*	i
CCOC(=O)c1ccccc1NC(=O)Cc1ccc(OC)c(S(=O)(=O)N2CCOCC2)c1	-2.7	/	2.9	10.8	2.3	i
NS(=O)(=O)c1ccc(NC(=S)NC(=O)C2CCCCC2)cc1	1.7	i	-0.7	-8.7	-5.3	-4.73*
CC(C)(C)n1ncc2c(=O)n(CC(=O)NCc3ccccc3Cl)cnc21	-2.6	i	-2.1	14.8	0.1	-21.6*
CCCCCOc1ccc(Br)cc1/C(C)=N/NC1=NCCN1	-3.1	i	-2.7	-23.0	6.4	i
O=C(NNC(=S)NC(=O)c1sc2ccccc2c1Cl)c1ccc(Cl)cc1	0.0	100*	3.3	8.4	-2.2	-9.3*
COc1cc(CNC(=O)Nc2nc(C(N)Cc3ccc(Cl)cc3)cs2)cc(OC)c1OC (stereo unspecified)	/	/	-3.5	4.6	4.8	/
CC1=CC(C)(C)n2c(O)c(N=NC(N)=S)c3c(C)ccc1c32	0.0	i	2.1	-3.2	2.1	i
O=C(N/N=C/c1ccc(-c2ccc(S(=O)(=O)Nc3ncccn3)cc2)o1)c1cc2ccccc2cc1O	-4.1	100*	-3.9	-4.0	-2.1	i
ON=C1c2ccccc2-c2cc(Br)ccc21	/	/	1.9	5.7	1.3	i
COc1cc(C)nc(N2CCCC(C(=O)Nc3cc(Cl)ccc3OC)C2)n1 (stereo unspecified)	-4.6	25*	2.2	4.7	4.6	i
CCN1CCN(CCNC(=O)c2ccc(/C=C3/Sc4ccccc4N(Cc4ccccc4C)C3=O)cc2)CC1	/	/	-5.6	-1.7	8.9*	i
CCCN(CC(=O)Nc1ccccc1OC)CC(=O)c1c(N)n(Cc2ccccc2)c(=O)n(C)c1=O	/	/	-4.2	7.2	-2.2	i
CN(C)c1ccc(-c2noc(C3CCN(C(=O)Nc4ccc(Cl)cc4)CC3)n2)cc1	-4.2	i	5.6	2.1	0.8	-4.63*
CCc1ccc(NC(=O)CCC(=O)Nc2nnc(C(F)(F)F)s2)cc1	1.5	i	0.7	12.5	-3.2	i
Cc1cccc(NC(=O)C(=O)NCCc2c[nH]c3ccccc23)c1C	0.3	i	1.6	13.1	1.0	-5.6*
COc1c(Cl)cc(Cl)cc1CNCCNCCO	-1.5	i	0.3	7.2	-1.1	i
